Measured values from ChEMBL document CHEMBL1134594 (J Med Chem, 2001).
Where a SMILES comes first, the peptide text is derived from it. Bridges are numbered along the chain shown (N, C = ends).

How the values were obtained:
Adenylate cyclase [1] = experiment: Adenylate cyclase activity measured as PA2; assay type: protein assay
Glucagon receptor = Glucagon receptor (Rattus norvegicus, UniProt P30082); experiment: Glucagon receptor binding measured as 50% inhibitory concentration
Method in brief: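 Membranes (50 µg protein) were taken from the livers of male Sprague Dawley rats (200-250 g), purified on a sucrose gradient. […] Nonspecific binding was defined with excess unlabeled peptide and subtracted. Run in triplicate, repeated twice.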

[2] = target: T1, Adenylate cyclase (Rattus norvegicus) (UniProt D4A3N4+P26770+Q04400+P26769+Q03343+P40146+Q8CFM9+P21932); experiment: Adenylate cyclase activity measured as percentage stimulation at (20uM); assay type: protein assay
Method in brief: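 Rat liver plasma membranes (35 µg protein) incubated in 0.1 mL of 25 mM Tris (pH 7.5) with 0.4% BSA, 1 mM [α-32P]ATP, 5 mM MgCl2, GTP, 1 mM EDTA, 1 mM cAMP with [3H]cAMP tracer, and a phosphocreatine/creatine phosphokinase ATP-regenerating system. Labeled cAMP was isolated on Dowex cation-exchange and alumina columns.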

Adenylate cyclase [3] = experiment: Adenylate cyclase activity measured as 50% inhibitory concentration; assay type: protein assay
[4] = target: T1, Adenylate cyclase (Rattus norvegicus); experiment: Adenylate cyclase activity measured as percentage stimulation; assay type: protein assay; parameters: concentration or dose not given beside the values

Sequence of Glucagon receptor (P30082 whole entry): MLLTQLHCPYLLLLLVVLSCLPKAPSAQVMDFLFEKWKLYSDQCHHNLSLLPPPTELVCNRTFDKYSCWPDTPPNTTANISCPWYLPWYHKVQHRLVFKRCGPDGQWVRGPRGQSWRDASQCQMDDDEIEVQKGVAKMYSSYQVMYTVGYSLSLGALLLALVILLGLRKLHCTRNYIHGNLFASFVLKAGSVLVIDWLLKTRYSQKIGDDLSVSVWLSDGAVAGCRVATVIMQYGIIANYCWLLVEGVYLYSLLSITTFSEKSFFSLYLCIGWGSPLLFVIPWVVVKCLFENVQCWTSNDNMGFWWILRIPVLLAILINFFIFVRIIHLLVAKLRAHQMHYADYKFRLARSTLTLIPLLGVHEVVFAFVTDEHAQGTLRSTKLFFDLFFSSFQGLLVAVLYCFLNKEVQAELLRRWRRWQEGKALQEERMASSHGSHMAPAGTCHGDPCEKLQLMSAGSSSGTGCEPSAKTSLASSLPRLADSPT

CSCC[C@H](NC(=O)[C@H](CC(C)C)NC(=O)[C@H](Cc1c[nH]c2ccccc12)NC(=O)[C@H](CCC(N)=O)NC(=O)[C@@H](NC(=O)[C@H](Cc1ccccc1)NC(=O)[C@H](CC(=O)O)NC(=O)[C@H](CCC(N)=O)NC(=O)[C@H](C)NC(=O)[C@H](CCCN=C(N)N)NC(=O)[C@H](CCCN=C(N)N)NC(=O)[C@H](CO)NC(=O)[C@H](CC(=O)O)NC(=O)[C@H](CC(C)C)NC(=O)[C@H](Cc1ccc(O)cc1)NC(=O)[C@H](CCCCN)NC(=O)[C@H](CO)NC(=O)[C@H](Cc1ccc(O)cc1)NC(=O)[C@H](CC(=O)O)NC(=O)[C@H](CO)NC(=O)[C@@H]1CCC(=O)NCCCC[C@H](NC(=O)[C@H](CO)NC(=O)[C@@H](N)Cc2c[nH]cn2)C(=O)NCC(=O)N[C@@H]([C@@H](C)O)C(=O)N[C@@H](Cc2ccccc2)C(=O)N1)C(C)C)C(=O)N[C@@H](CC(N)=O)C(=O)N[C@H](C(=O)O)[C@@H](C)O (H-HSKGTFESDYSKYLDSRRAQDFVQWLMNT-OH; lactam 3-7)
pA2 (Adenylate cyclase [1]): 8.28
IC50 (Glucagon receptor): 6 nM

CSCC[C@H](NC(=O)[C@H](CC(C)C)NC(=O)[C@H](Cc1c[nH]c2ccccc12)NC(=O)[C@H](CCC(N)=O)NC(=O)[C@@H](NC(=O)[C@H](Cc1ccccc1)NC(=O)[C@H](CC(=O)O)NC(=O)[C@H](CCC(N)=O)NC(=O)[C@H](C)NC(=O)[C@H](CCCN=C(N)N)NC(=O)[C@H](CCCN=C(N)N)NC(=O)[C@H](CO)NC(=O)[C@H](CC(=O)O)NC(=O)[C@H](CC(C)C)NC(=O)[C@H](Cc1ccc(O)cc1)NC(=O)[C@H](CS)NC(=O)[C@H](CO)NC(=O)[C@H](Cc1ccc(O)cc1)NC(=O)[C@H](CC(=O)O)NC(=O)[C@H](CO)NC(=O)[C@H](CS)NC(=O)[C@H](Cc1ccccc1)NC(=O)[C@@H](NC(=O)CNC(=O)[C@H](CCC(N)=O)NC(=O)[C@H](CO)NC(=O)[C@@H](N)Cc1c[nH]cn1)[C@@H](C)O)C(C)C)C(=O)N[C@@H](CC(N)=O)C(=O)N[C@H](C(=O)O)[C@@H](C)O (H-HSQGTFCSDYSCYLDSRRAQDFVQWLMNT-OH)
Activity [2]: 100%
EC50 (Adenylate cyclase [3]): 59 nM

CSCC[C@H](NC(=O)[C@H](CC(C)C)NC(=O)[C@H](Cc1c[nH]c2ccccc12)NC(=O)[C@H](CCC(N)=O)NC(=O)[C@@H](NC(=O)[C@H](Cc1ccccc1)NC(=O)[C@H](CC(=O)O)NC(=O)[C@H](CCC(N)=O)NC(=O)[C@H](C)NC(=O)[C@H](CCCN=C(N)N)NC(=O)[C@H](CCCN=C(N)N)NC(=O)[C@H](CO)NC(=O)[C@H](CC(=O)O)NC(=O)[C@H](CC(C)C)NC(=O)[C@H](Cc1ccc(O)cc1)NC(=O)[C@@H]1CSSC[C@H](NC(=O)[C@H](Cc2ccccc2)NC(=O)[C@@H](NC(=O)CNC(=O)[C@H](CCC(N)=O)NC(=O)[C@H](CO)NC(=O)[C@@H](N)Cc2c[nH]cn2)[C@@H](C)O)C(=O)N[C@@H](CO)C(=O)N[C@@H](CC(=O)O)C(=O)N[C@@H](Cc2ccc(O)cc2)C(=O)N[C@@H](CO)C(=O)N1)C(C)C)C(=O)N[C@@H](CC(N)=O)C(=O)N[C@H](C(=O)O)[C@@H](C)O (H-HSQGTFCSDYSCYLDSRRAQDFVQWLMNT-OH; disulfide 7-12)
Activity [2]: 53%
IC50 (Glucagon receptor): 558 nM
EC50 (Adenylate cyclase [3]): 5900 nM

CSCC[C@H](NC(=O)[C@H](CC(C)C)NC(=O)[C@H](Cc1c[nH]c2ccccc12)NC(=O)[C@H](CCC(N)=O)NC(=O)[C@@H](NC(=O)[C@H](Cc1ccccc1)NC(=O)[C@H](CC(=O)O)NC(=O)[C@H](CCC(N)=O)NC(=O)[C@H](C)NC(=O)[C@H](CCCN=C(N)N)NC(=O)[C@H](CCCN=C(N)N)NC(=O)[C@H](CO)NC(=O)[C@H](CC(=O)O)NC(=O)[C@H](CC(C)C)NC(=O)[C@@H]1CCC(=O)NCCCC[C@H](NC(=O)[C@H](CO)NC(=O)[C@@H](NC(=O)[C@H](Cc2ccccc2)NC(=O)[C@@H](NC(=O)CNC(=O)[C@H](CCC(N)=O)NC(=O)[C@H](CO)NC(=O)[C@@H](N)Cc2c[nH]cn2)[C@@H](C)O)[C@@H](C)O)C(=O)N[C@@H](Cc2ccc(O)cc2)C(=O)N[C@@H](CO)C(=O)N[C@@H](CCCCN)C(=O)N1)C(C)C)C(=O)N[C@@H](CC(N)=O)C(=O)N[C@H](C(=O)O)[C@@H](C)O (H-HSQGTFTSKYSKELDSRRAQDFVQWLMNT-OH; lactam 9-13)
Activity [4]: 19%
IC50 (Glucagon receptor): 652 nM
EC50 (Adenylate cyclase [3]): 23 nM
